Screens deposited in PubChem BioAssay by The Scripps Research Institute Molecular Screening Center.
Sampled rows, rich in hits. Any-hit rate of the full collection: about 2.3%.
PRMT1 inh: blocks human protein arginine methyltransferase 1 | 370,000 tested, 1.3% active | inhibition, % at 2.79 µM | recombinant PRMT1, activity-based probe fluorescence polarization;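 active = inhibition above about 21% made by adding two undisclosed values, limit read from the data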
Fam108B counter: counter-screen for RBBP9 inhibitors: inhibitors of mouse Fam108B; recombinant Fam108B, FP-Rh probe fluorescence polarization; inhibition, % at 9.51 µM; 300,000 tested, 0.33% active;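 active = inhibition above the screen mean inhibition plus 3 SD, computed separately per campaign, cut at about 18% in these data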;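 note: inhibitors lower polarization as less probe binds the enzyme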
PME-1 primary: PME-1 (human) inhibition. inhibition, % at 5.9 µM. AID 2130. 320,000 tested, 0.53% active. recombinant PME-1, FP-Rh probe fluorescence polarization;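 active = inhibition above the campaign mean of all compounds plus 3 SD, cut at about 26% in these data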;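 note: competitive labeling of PME-1 active site by serine hydrolase directed probe; 0% = PME-1 with DMSO and 100% = wells lacking PME-1 enzyme; inhibitors block probe labeling so polarization falls and inhibition rises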
RBBP9 inh: blocks human serine hydrolase RBBP9. inhibition, % at 7.94 µM. recombinant RBBP9, FP-Rh probe fluorescence polarization. 220,000 tested, 0.2% active;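 active = inhibition above the campaign mean of all tested compounds plus 3 SD, cut at about 14% in these data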;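 note: plate controls were DMSO wells with RBBP9 for no effect and wells lacking RBBP9 protein for full effect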
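system = RBBP9 protein | input = RBBP9 at 2.5 µM in dispensed solution, before mixing | measured by = fluorescence polarization (mP), excitation 525 nm, emission 598 nm | incubation = enzyme-compound preincubation 30 min, then probe labeling 45 min, 25 °C | buffer or medium = Tris-NaCl-Pluronic buffer, pH 8.0 | compound = single dose 7.94 µM | also added = FP-Rh probe, 375 nM dispensing solution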
PAD4 FP inh: PAD4 (human) enzyme inhibition. Q9UM07. recombinant PAD4, RCA probe fluorescence polarization. inhibition, % at 6.36 µM. 330,000 tested, 0.41% active. AID 485272;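 active = percent inhibition above a cutoff equal to the mean of all tested compounds plus 3 SD, cut at about 15% in these data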;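 note: 0% = PAD4 with RCA probe and DMSO and 100% = probe without PAD4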
Target sequence (Q9UM07 whole entry, looked up): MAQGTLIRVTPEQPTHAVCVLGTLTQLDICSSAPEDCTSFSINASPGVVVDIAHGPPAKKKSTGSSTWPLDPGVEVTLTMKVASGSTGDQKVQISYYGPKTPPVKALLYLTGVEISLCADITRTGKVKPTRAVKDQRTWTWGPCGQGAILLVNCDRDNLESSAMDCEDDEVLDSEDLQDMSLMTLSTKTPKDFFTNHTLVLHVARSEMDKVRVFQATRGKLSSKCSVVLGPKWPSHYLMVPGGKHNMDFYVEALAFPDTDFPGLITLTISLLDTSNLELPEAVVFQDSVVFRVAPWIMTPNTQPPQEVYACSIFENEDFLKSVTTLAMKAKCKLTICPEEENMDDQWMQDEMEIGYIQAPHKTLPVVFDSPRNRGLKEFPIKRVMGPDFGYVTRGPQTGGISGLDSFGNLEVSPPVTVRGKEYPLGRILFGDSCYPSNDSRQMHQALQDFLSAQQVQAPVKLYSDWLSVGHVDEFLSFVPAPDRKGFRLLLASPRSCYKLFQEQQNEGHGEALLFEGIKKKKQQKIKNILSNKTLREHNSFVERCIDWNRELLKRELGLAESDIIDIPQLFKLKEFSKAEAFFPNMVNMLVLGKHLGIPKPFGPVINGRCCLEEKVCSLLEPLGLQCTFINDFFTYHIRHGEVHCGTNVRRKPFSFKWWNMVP
GSTO1 counter: GSTO1 inhibition, counter-screen for RBBP9 inhibitors; inhibition, % at 5.96 µM; AID 1974; recombinant GSTO1, activity-based probe fluorescence polarization; P78417; 300,000 tested, 1.1% active;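 active = inhibition above the campaign mean inhibition plus 3 SD, cut at about 35% in these data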;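 note: 0% = GSTO1-1 with DMSO and 100% = wells lacking GSTO1-1 enzyme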
PRMT1 confirm: confirmation of human PRMT1 inhibitors; shares compounds with PRMT1 inh; recombinant His-PRMT1, activity-based probe fluorescence polarization; inhibition, % at 2.79 µM; 3,300 tested, 42% active; AID 687036;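 active = mean inhibition across replicates above the hit cutoff derived for the earlier primary screen, cut at about 22% in these data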
An asterisk follows results filed as active; . = no result shown.

SMILES	PRMT1 inh	Fam108B counter	PME-1 primary	RBBP9 inh	PAD4 FP inh	GSTO1 counter	PRMT1 confirm
C/C(=N\O)c1ccc2c3ccccc3n(C)c2c1	-0.8	3.7	6.7	-6.5	-0.9	7.5	.
CCN(CC)CCn1c2c(c(SCC(=O)Nc3nc(C)cs3)nc1=O)CCCC2	-0.7	4.6	-2.6	.	6.5	24.4	.
COc1ccc(OC)c(NC(=O)CSc2sc3c(O)cc(=O)[nH]c3c2C#N)c1	25.6*	5.2	-13.9	.	-2.5	12.4	12.6
COc1ccccc1NS(=O)(=O)c1cc(NC(=O)c2sccc2C)ccc1N1CCCC1	66.3*	-6.6	4.0	-16.8	3.9	-19.5	83.5*
CCOC(=O)c1c(NC(=O)C2C3C=CC(C3)C2C(=O)O)sc2c1CC(C)CC2 (stereo not drawn)	4.5	2.9	0.3	-4.1	0.2	6.1	.
O=C(O)COc1ccccc1C=NNc1ccc([N+](=O)[O-])cc1S(=O)(=O)Nc1ccc(Cl)cc1	13.4	.	.	.	-2.8	.	.
Cc1cc(-c2ccco2)n(CC(=O)NCCCc2ccccc2)n1	47.0*	1.7	-3.5	2.3	-4.2	2.1	1.0
Cc1nc(C)c(-c2ccn(S(=O)(=O)c3ccc(Cl)cc3)n2)o1	2.1	-2.4	2.6	-4.9	-1.3	8.9	.
CN(C)c1ccccc1-c1cc(NC=O)c2ncc(-c3cccc(C(F)(F)F)c3)n2c1	135.4*	.	.	.	.	.	24.9*
Cc1cccc(C)c1NC(=O)COC(=O)CCc1c[nH]c2ccccc12	30.1*	.	-2.1	.	-5.5	.	-1.1
Cc1nc(SC2CC(=O)N(c3ccccc3)C2=O)n[nH]1 (stereo not drawn)	50.3*	1.5	2.5	-5.5	2.9	1.6	62.6*
CCOC(=O)c1c(-c2ccc(C)o2)csc1NC(=S)NC(=O)N(C)C	80.3*	5.1	0.0	-43.9	-2.8	28.3	11.5
CC(C)CNC(=O)Nc1ccccc1F	-2.2	-6.1	-0.3	-1.5	-0.5	1.5	.
COc1cc(CNc2ccc3[nH]c(=O)[nH]c3c2)ccc1OCc1ccc(C)cc1	34.9*	.	.	.	.	.	8.1
Cc1cccc(C(=O)NCCN2CCOCC2)c1[N+](=O)[O-]	2.4	-1.7	2.5	0.6	-2.7	-2.4	.
CC(=O)Nc1ccc(SC[C@H](C)CN2CC[C@H](O)CCC2=O)cc1	26.2*	.	-3.2	.	-1.0	.	37.5*
CCNC(=S)N/N=C/c1ccc(OCc2ccc(C(=O)OC)cc2)cc1	-1.0	-4.3	-5.9	1.1	-2.4	-0.5	.
CC(C)(C)OC(=O)N1CCC(C(N)=O)CC1	0.0	-1.8	-4.3	-3.6	-1.3	-6.1	.
COc1ccc(NC(=S)Nc2cc(C)[nH]n2)cc1Cl	14.8	-4.2	-4.6	-5.4	7.5	6.2	.
COCCOC(=O)CSc1ncccc1-c1nc2cc(C)c(C)cc2[nH]1	1.6	1.7	-3.2	-7.8	0.6	-3.2	.
O=C(CCN1C(=O)/C(=C\c2ccco2)SC1=S)Nc1ccc(C(=O)O)c(O)c1	38.6*	8.5	-33.0	.	-24.8	18.6	28.5*
CCOc1cc2c3c(c1)C(C)=CC(C)(C)N3C(=O)C2=O	4.3	2.0	7.1	-9.3	-0.8	6.9	.
O=C(COc1ccc2c(-c3ccccc3)cc(=O)oc2c1)NC(Cc1c[nH]c2ccccc12)C(=O)O (stereo not drawn)	1.5	.	.	.	-3.0	.	.
N/C(=N\OC(=O)c1ccc(Cl)c(Cl)c1)c1cccnc1	-0.2	3.3	-11.3	2.3	1.4	-4.0	.
COc1cc2c(cc1OC)CN(C1CC(=O)N(c3c(C)cccc3C)C1=O)CC2 (stereo not drawn)	31.6*	0.4	-0.6	-3.7	1.8	-3.3	1.3
SMILES	PRMT1 inh	Fam108B counter	PME-1 primary	RBBP9 inh	PAD4 FP inh	GSTO1 counter	PRMT1 confirm
S=c1[nH]nc(Cc2cccs2)n1-c1ccccc1	1.7	-0.4	-2.8	-0.1	-3.3	-2.1	.
O=C(N/N=C/c1cnc(N2CCOCC2)s1)c1ccccc1	-2.5	-2.8	-2.8	-2.1	-2.4	-4.3	.
Cc1cc(C)c2ccc(=S)[nH]c2n1	38.2*	0.1	-2.3	-5.0	-0.5	5.9	16.4
N#Cc1ccccc1Sc1ccccc1N	.	-0.9	-1.8	-9.7	0.1	7.8	.
Cc1cc(C)c(NC(=S)N(CCN(C)C)Cc2cccs2)c(C)c1	-5.9	1.4	3.6	-4.8	-2.3	14.0	.
Cc1ccc(N2CC(C(=O)N3CCN(C(=O)c4ccco4)CC3)CC2=O)cc1 (stereo not drawn)	-0.7	-6.4	-3.6	-10.4	-2.7	-4.4	.
CN(C)S(=O)(=O)c1cccc(NC(=O)CCSc2ccc(Cl)cc2)c1	5.5	-5.2	3.2	-13.4	7.3	0.8	.
Cc1cc2cc(C=C(C#N)C#N)c(Cl)nc2cc1C	85.8*	-3.8	4.7	-0.9	-3.9	29.3	8.1
Cc1[nH]c2ccccc2c1CC#N	-4.5	-1.6	-6.0	-3.3	-0.5	-8.2	.
Cc1ccc(C(=O)N2CCC[C@@H]2C(=O)N2CCC[C@@H]2C(=O)NCc2ccccc2)cc1C	-1.8	.	.	.	.	.	.
Nc1cnccc1C(=O)O	70.9*	8.4	5.7	-8.1	12.3	7.7	14.3
COc1cc(N2C(=O)C=CC2=O)ccc1N1C(=O)C=CC1=O	91.4*	.	.	.	.	.	87.3*
O=C(COC(=O)CCS(=O)(=O)c1ccccc1)Nc1ccccc1	-1.7	.	-1.6	.	-1.0	.	.
Cn1cccc1C(=O)OCC(=O)NCc1ccc2c(c1)OCO2	126.1*	.	4.3	.	4.3	.	3.4
O=C(CSc1nnc(CNC(=O)c2ccco2)o1)Nc1nc2ccccc2s1	56.4*	-0.1	4.3	-5.3	-0.6	13.7	0.3
Nc1ccc(S(N)(=O)=O)cc1	5.0	-0.6	-4.7	.	1.1	-0.1	.
C[n+]1c(-c2ccccc2)sc([S-])c1-c1ccccc1	50.8*	0.5	-1.2	.	7.5	-5.4	20.0
O=C(CCSc1ccc(Cl)cc1)c1cccs1	48.5*	5.3	3.7	0.8	-3.5	4.7	43.1*
COCCn1c(C)cc(C(=O)CSc2ccc(NC(C)=O)cc2)c1C	24.8*	-0.3	4.7	-16.4	7.6	6.2	24.5*
CCOc1ccc(N2C(=O)CC(NCCc3ccncc3)C2=O)cc1 (stereo not drawn)	58.4*	4.5	-2.0	4.9	5.1	3.2	-0.2
COC(=O)c1c(NC(=O)CN2CCC3(O)CCCCC3C2c2ccc(OC)cc2OC)sc(C)c1C (stereo not drawn)	30.1*	1.0	5.9	-0.3	-3.9	6.2	12.5
NC(=O)NC(=O)CC1S/C(=N/N=C2\CSC(=O)N2)NC1=O (stereo not drawn)	45.2*	0.9	-1.8	-4.7	3.9	16.9	33.2*
Cc1ccc(C2/C(=C(/O)c3ccc(Br)cc3)C(=O)C(=O)N2Cc2ccco2)o1 (stereo not drawn)	35.0*	-2.4	4.0	-1.0	-4.0	12.6	9.9
CCOc1ccccc1-c1ccc(C(=O)NCc2ccccc2)o1	0.9	-7.3	-8.3	-6.7	-3.0	1.8	.
